Cl transport mod = KCC2 cotransporter modulators, thallium flux, primary screen, cell-based, HEK293 KCC2, FluoZin-2 fluorescence, MLSMR; KCC2 cells, thallium flux FluoZin-2 fluorescence; AID 1456, 2008; Solute carrier family 12 member 5 (Homo sapiens), Q9H2X9; hit rate 2.2% among 190,000; B-score of Tl+ flux slope (higher = more flux/activation; lower = inhibition) at 10 µM;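 active = thallium flux slope and its plate-corrected score both differing from the plate sample mean at a set confidence after two filtering rounds, in either direction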;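 also: slope of fluorescence scaled to starting intensity during 10 to 20 s after thallium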
Rad51 HR inh = human RAD51 strand exchange inhibitors, primary screen, biochemical, fluorescence; DNA repair protein RAD51 homolog 1 (Homo sapiens), Q06609; hRad51 DNA strand exchange, fluorescence dequenching; inhibition, % at 10 µM; hit rate 0.085% among 200,000; AID 1385, 2008;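 active = inhibition above 40% at the single screening dose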
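Test system – preformed human Rad51 ssDNA filaments · Reagent – Donor/quencher-labelled 47-bp dsDNA substrate · Incubation – 37 °C 15-min filament assembly, 30-min compound preincubation, 15-min exchange · Signal – FRET fluorescence dequenching, excitation 485 nm, emission 520 nm · Read-out – percent inhibition from fluorescence, normalised to plate control and blank means · Benchmarks – plate control and blank wells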
PKD1 kinase inh = inhibitors of human PKD1 kinase, biochemical, fluorescence polarization | inhibition, % (test concentration not listed) | hit rate 0.056% among 200,000 | AID 797, 2007 | PKD1 kinase fluorescence polarization assay; in the data active = inhibition above about 50%
Target sequence (Q15139 whole entry, looked up): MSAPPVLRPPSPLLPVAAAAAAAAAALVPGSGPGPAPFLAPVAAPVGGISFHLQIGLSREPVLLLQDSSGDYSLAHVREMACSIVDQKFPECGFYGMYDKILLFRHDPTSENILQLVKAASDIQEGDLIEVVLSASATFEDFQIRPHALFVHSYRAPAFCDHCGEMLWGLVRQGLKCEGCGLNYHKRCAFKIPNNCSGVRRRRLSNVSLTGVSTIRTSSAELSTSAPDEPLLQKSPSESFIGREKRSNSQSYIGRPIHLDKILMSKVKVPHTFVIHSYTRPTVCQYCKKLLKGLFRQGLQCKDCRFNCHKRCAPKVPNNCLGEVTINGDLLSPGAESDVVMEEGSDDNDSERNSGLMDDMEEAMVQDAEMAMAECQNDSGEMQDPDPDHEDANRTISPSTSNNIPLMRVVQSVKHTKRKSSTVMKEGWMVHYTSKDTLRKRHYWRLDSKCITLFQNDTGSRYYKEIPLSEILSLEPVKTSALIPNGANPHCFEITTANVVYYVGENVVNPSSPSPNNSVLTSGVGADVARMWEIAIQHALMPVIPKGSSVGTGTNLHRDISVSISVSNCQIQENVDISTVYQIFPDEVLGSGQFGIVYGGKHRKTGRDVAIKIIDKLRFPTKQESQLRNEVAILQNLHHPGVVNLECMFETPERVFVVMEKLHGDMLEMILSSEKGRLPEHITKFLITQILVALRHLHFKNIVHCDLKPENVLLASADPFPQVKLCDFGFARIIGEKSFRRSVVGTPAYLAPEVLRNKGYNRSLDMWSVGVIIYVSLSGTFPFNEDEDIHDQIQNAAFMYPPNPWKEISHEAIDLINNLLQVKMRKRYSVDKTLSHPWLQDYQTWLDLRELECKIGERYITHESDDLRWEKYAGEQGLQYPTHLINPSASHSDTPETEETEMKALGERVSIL
ROMK primary = ROMK potassium channel modulators, primary screen, cell-based, thallium flux, MLSMR library; Tet-inducible ROMK, thallium flux fluorescence; actives lie on both sides; B-score at 10 µM; hit rate 2% among 130,000; AID 1918, 2009;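 active = signal ratio slope over the read window, or its plate-corrected B-score, at least 3 SD from the plate mean, either direction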;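 also: B-score of the F/F0 ratio slope over 7 to 12 s after thallium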
KCC2 sec1 = KCC2 modulators in sodium-free buffer, confirmation, cell-based, HEK293 KCC2, thallium flux, secondary assay; shares compounds with Cl transport mod; normalised thallium flux (F/F0 slope) at 10 µM; hit rate 15% among 3,700; FluoZin2 fluorescence; active compounds read high;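 active = thallium flux slope above the same plate's solvent-only control mean plus 3 SD; inconclusive = the two replicate wells disagree; inactive = no significant difference from solvent-only control wells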
KCC2 bumet counter = thallium flux persisting under bumetanide in KCC2 cells, confirmation, counter-screen for KCC2 modulator project, cell-based, HEK293 KCC2, FluoZin2, secondary assay 3; AID 1714, 2009; HEK293-KCC2 + bumetanide/ouabain; active compounds read high; normalized thallium flux at 10 µM; hit rate 49% among 3,700; shares compounds with Cl transport mod;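 active = thallium entry rate above the same plate's blocked-transporter control wells by more than 3 SD; inconclusive = the two repeat wells disagree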;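 also: raw slope of fluorescence over initial fluorescence between 10 and 20 s after thallium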
KCC2 sec2 = KCC2 modulators without ouabain present, confirmation, cell-based, HEK293 KCC2, thallium flux, FluoZin2, secondary assay 2; AID 1715, 2009; hit rate 23% among 3,700; thallium flux FluoZin2 fluorescence; actives lie on both sides; F/F0 rise rate, 10–20 s post-thallium; normalized thallium flux at 10 µM; shares compounds with Cl transport mod;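 active = thallium flux slope more than 3 SD above or below the plate's solvent-only control mean, mostly below; inconclusive = the two repeat wells disagreed; inactive = no significant shift from solvent-only controls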
HEK293 Tl flux = thallium flux modulation in parental HEK cells, confirmation, counter-screen for KCC2 modulator project, cell-based, counterscreen 1; shares compounds with Cl transport mod; AID 1716, 2009; thallium flux rate (normalised fluorescence) at 10 µM; hit rate 46% among 3,700; HEK293 parental cells, thallium flux FluoZin2, ouabain; baseline-ratio fluorescence slope, 10–20 s after thallium;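 active = thallium flux rate significantly above the same plate's solvent-only control wells, beyond their mean plus 3 SD; inconclusive = the two replicate wells gave conflicting results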
KCC2 ouabain = KCC2 inhibitors and activators, ouabain retest, confirmation, HEK-KCC2 cells | AID 1717, 2009 | HEK293-KCC2, thallium flux FluoZin2 fluorescence; bidirectional: low = inhibitor, high = activator | hit rate 48% among 3,700 | raw Tl+ flux slope (below DMSO = inhibition, above = activation) at 10 µM | shares compounds with Cl transport mod;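 active = thallium flux slope beyond 3 SD from same-plate DMSO control mean in most replicates, usually higher, sometimes lower; inconclusive = repeat tests gave conflicting results; inactive = no significant difference from controls in most replicates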;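 also: slope of initial-normalized fluorescence between seconds 10 and 20 after thallium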
HEK293 Tl flux2 = native HEK Tl+ uptake effects, second counter-screen – HEK cells, counterscreen 2, counter-screen for KCC2 modulator project, confirmation | shares compounds with Cl transport mod | HEK293 parental, thallium flux FluoZin-2 fluorescence slope | thallium flux slope at 10 µM | hit rate 33% among 3,700 | AID 1718, 2009;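 active = thallium flux slope above the same plate's solvent-control mean plus 3 SD in both duplicate wells; inconclusive = duplicate wells that disagreed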;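 also: run without ouabain in cells lacking the KCC2 cotransporter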
Of the large screens only hits and unclear results are named; the others gave an inactive call (follow-up assays come after a bar, where shown). Sampled rows, rich in hits. Any-hit rate of the full collection: about 3%.

CC(C)c1ccc(NC(=O)c2cccnc2)cc1	none
CCc1cc(-c2n[nH]c(=S)n2-c2cccc(C)c2)cs1	Cl transport mod 42.7 (no result: Rad51 HR inh) | KCC2 sec1 0.0118 | KCC2 bumet counter 0.114 | KCC2 sec2 inactive | HEK293 Tl flux 0.0198 | KCC2 ouabain 0.0471 | HEK293 Tl flux2 inactive
CCOC(=O)c1ccc(NC(=S)Nc2ccccc2)cc1	none (no result: ROMK primary)
CCOc1cc(C2NN=C(c3ccccc3)S2)ccc1OCc1ccccc1Cl (stereo not drawn)	Cl transport mod 6 | KCC2 sec1 inactive | KCC2 bumet counter inactive | KCC2 sec2 inactive | HEK293 Tl flux inactive | KCC2 ouabain inactive | HEK293 Tl flux2 inactive
Cc1ccc(NC(=S)NNC(=S)Nc2cccc(C(F)(F)F)c2)cc1	none (no result: Cl transport mod, PKD1 kinase inh)
CC1=CN2C(=N)/C(=C/c3ccc(Sc4ccc(C)cc4)o3)C(=O)N=C2S1	Cl transport mod 16 | KCC2 sec1 inactive | KCC2 bumet counter 0.03 | KCC2 sec2 inconclusive | HEK293 Tl flux 0.042 | KCC2 ouabain 0.032 | HEK293 Tl flux2 0.021
O=C(Cc1ccccc1)N1CCc2ccccc21	none (no result: Cl transport mod, Rad51 HR inh)
N#Cc1ccc(NC(=O)COC(=O)CSc2nnc(-c3ccc(Cl)cc3)o2)cc1	none (no result: ROMK primary)
O=C(OCc1ccccc1)c1cccc(-c2nnn(Cc3ccccc3)n2)c1	none (no result: ROMK primary)
CN(C(=S)NC(=O)c1ccc(Br)o1)c1ccccc1	Cl transport mod 7.7 (no result: Rad51 HR inh) | KCC2 sec1 inactive | KCC2 bumet counter 0.02 | KCC2 sec2 0.04 | HEK293 Tl flux 0.02 | KCC2 ouabain 0.031 | HEK293 Tl flux2 0.023
CCOc1ccccc1C1CC(c2ccc(F)cc2)Nc2nc(N)nn21 (stereo not drawn)	Cl transport mod -3.4 (no result: ROMK primary) | KCC2 sec1 inactive | KCC2 bumet counter inactive | KCC2 sec2 inactive | HEK293 Tl flux inactive | KCC2 ouabain inactive | HEK293 Tl flux2 inactive
COc1ccc(C(=O)NC(=S)N2CCCc3ccccc32)cc1OC	Cl transport mod 5.3 | KCC2 sec1 inactive | KCC2 bumet counter 0.023 | KCC2 sec2 inactive | HEK293 Tl flux 0.012 | KCC2 ouabain inconclusive | HEK293 Tl flux2 0.012
CCOc1ccc(S(=O)(=O)NCCSCc2ccco2)cc1	none (no result: Cl transport mod) | KCC2 sec1 inactive | KCC2 bumet counter inactive | KCC2 sec2 inactive | HEK293 Tl flux inactive | KCC2 ouabain inactive | HEK293 Tl flux2 inactive
COc1ccc(/C=C/C(=O)NC(=S)NNC(=O)Cc2cccs2)cc1	none (no result: Rad51 HR inh)
CCOc1cc(Br)ccc1S(=O)(=O)NCc1ccccc1	none (no result: Cl transport mod, Rad51 HR inh) | KCC2 sec1 inactive | KCC2 bumet counter inactive | KCC2 sec2 0.024 | HEK293 Tl flux inactive | KCC2 ouabain 0.016 | HEK293 Tl flux2 inactive
CCn1c(CNc2ccccc2Cl)nnc1SCC(=O)OC1CCCCC1	none
CCCNC(=O)NC(=O)COC(=O)c1ccc(OC)c(S(=O)(=O)N2CCCc3ccccc32)c1	none (no result: ROMK primary)
CC(c1ccc(F)cc1)n1c(-c2cccs2)n[nH]c1=S (stereo not drawn)	Cl transport mod 5.19 | KCC2 sec1 inactive | KCC2 bumet counter 0.0165 | KCC2 sec2 inactive | HEK293 Tl flux 0.014 | KCC2 ouabain inconclusive | HEK293 Tl flux2 0.0157
CCOc1ccc(OCc2ccc(C(=O)N/N=C(\C)c3ccccn3)cc2)cc1	Cl transport mod 9 | KCC2 sec1 inactive | KCC2 bumet counter 0.024 | KCC2 sec2 inactive | HEK293 Tl flux 0.029 | KCC2 ouabain 0.03 | HEK293 Tl flux2 inconclusive
COc1ccc(C(=S)N2CCCCCC2)cc1	none
N#Cc1cc2c(nc1SCC(O)CS(=O)(=O)Cc1ccccc1)CCCC2 (stereo not drawn)	Cl transport mod -2.9 | KCC2 sec1 inconclusive | KCC2 bumet counter inactive | KCC2 sec2 inactive | HEK293 Tl flux inactive | KCC2 ouabain inconclusive | HEK293 Tl flux2 inactive
C=CCn1c(SCC(N)=O)nc2scc(-c3ccc(C)o3)c2c1=O	Cl transport mod 36.9 (no result: Rad51 HR inh) | KCC2 sec1 inactive | KCC2 bumet counter 0.0282 | KCC2 sec2 0.0469 | HEK293 Tl flux 0.037 | KCC2 ouabain 0.0416 | HEK293 Tl flux2 0.035
COc1ccc2[nH]c(=O)c(CN(CC3CCCO3)C(=O)Nc3ccccc3OC)cc2c1 (stereo not drawn)	none (no result: ROMK primary)
NC(=O)CC(NC(=O)Cc1ccc(Br)cc1)c1ccc(NCCc2ccc(Cl)cc2)c([N+](=O)[O-])c1 (stereo not drawn)	none (no result: PKD1 kinase inh, ROMK primary)
CCCCCCn1c(-c2cccs2)n[nH]c1=S	Cl transport mod 45.6 | KCC2 sec1 inactive | KCC2 bumet counter 0.0837 | KCC2 sec2 0.0678 | HEK293 Tl flux 0.0627 | KCC2 ouabain 0.0673 | HEK293 Tl flux2 0.0566
O=c1cc(-c2cccs2)oc2ccc(Cl)cc12	none (no result: ROMK primary)
Cc1ccc(S(=O)(=O)NCc2ccc(C(=O)N3CCN(Cc4ccccc4)CC3)cc2)cc1	Cl transport mod -2.6 | KCC2 sec1 inactive | KCC2 bumet counter inconclusive | KCC2 sec2 0.027 | HEK293 Tl flux inactive | KCC2 ouabain inconclusive | HEK293 Tl flux2 inactive
O=C(CN1C(=O)NC2(CCCCC2)C1=O)N1CCN(S(=O)(=O)c2ccccc2)CC1	none

Assay outcomes deposited in PubChem BioAssay by several laboratories.
